High-throughput results as filed in PubChem.
Hits are enriched below; roughly 4.6% of the tested compounds scored in any of these assays.
CHO parental Ca – counter-screen: ATP calcium response change in parental CHO cells; parental CHO-K1, ATP-induced calcium, Fluo-8 fluorescence; inhibition, % at 5.6 µM; actives 0.63% (n = 330,000);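 active = inhibition above that plate's mean sample inhibition plus 3 SD, cut at about 26% in these data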
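Assay system: untransfected parental CHO cell line. Also added: ATP agonist challenge. Dosing: one dose, 5.6 µM nominal. Measured by: Fluo-8 fluorescence. Read-out: % inhibition. Benchmarks: ATP wells versus no-ATP DMSO wells. Repeats: no replicates.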
OX1R antag-1 – antagonists of human orexin 1 receptor (OX1R). OX1R-expressing cells, FRET antagonist read-out. actives 1.8% (n = 330,000). AID 485270. inhibition, % at 6.6 µM; in the data active = inhibition mostly above about 38%, no sharp cut-off; inactive = mostly below about 40%
Target sequence (O43613 whole entry, looked up): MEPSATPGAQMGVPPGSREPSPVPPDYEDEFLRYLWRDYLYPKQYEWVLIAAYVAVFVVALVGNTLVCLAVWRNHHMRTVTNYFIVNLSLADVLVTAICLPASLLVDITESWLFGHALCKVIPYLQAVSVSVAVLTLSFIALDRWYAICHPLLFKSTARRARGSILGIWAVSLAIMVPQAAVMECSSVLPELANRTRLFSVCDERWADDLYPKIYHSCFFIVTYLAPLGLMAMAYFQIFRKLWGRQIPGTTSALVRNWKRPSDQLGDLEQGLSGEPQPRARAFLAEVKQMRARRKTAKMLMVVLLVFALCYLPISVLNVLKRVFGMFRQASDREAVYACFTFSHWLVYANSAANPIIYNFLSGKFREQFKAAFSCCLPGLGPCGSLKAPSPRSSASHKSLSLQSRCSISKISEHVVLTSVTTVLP
TAAR1 ag – agonists of human TAAR1 | Q96RJ0 | actives 0.99% (n = 360,000) | CHO RD-HGA16 TAAR1, Fluo-8 calcium fluorescence; vehicle wells 0%, saturating PEA agonist 100% | activation, % at 3 µM | AID 624467;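 active = activation above the mean activation of all test compounds in the run plus 3 SD, cut at about 38% in these data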
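Repeats: no replicates (n 1) | Material: CHO-derived RD-HGA16 cells with stable Gα16 and human TAAR1 | Technique: Kinetic Fluo-8 calcium fluorescence | Schedule: 17-24 h seeding, 75 min 37 °C dye, 30 min RT | Evaluation: % activation from peak over basal fluorescence ratio, DMSO-to-PEA scaled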
OX1R antag-2 – human HCRTR1 antagonism | CHO/OX1R cells, Fluo-8 calcium fluorescence, orexin A | AID 434989 | actives 0.43% (n = 330,000) | inhibition, % at 5 µM;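 active = inhibition above its plate's threshold, mean inhibition of all tested compounds on the plate plus 3 SD, cut at about 37% in these data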
GPR7 antag – antagonists of human GPR7 (neuropeptides B/W receptor 1) | P48145 | AID 1861 | GPR7-expressing cells, fluorescence antagonist assay | inhibition, % at 4.4 µM | actives 1.1% (n = 290,000); in the data active = inhibition above about 16%, passing the limit was not always enough;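 note: cells stimulated with the agonist NPW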
Target sequence (P48145 whole entry, looked up): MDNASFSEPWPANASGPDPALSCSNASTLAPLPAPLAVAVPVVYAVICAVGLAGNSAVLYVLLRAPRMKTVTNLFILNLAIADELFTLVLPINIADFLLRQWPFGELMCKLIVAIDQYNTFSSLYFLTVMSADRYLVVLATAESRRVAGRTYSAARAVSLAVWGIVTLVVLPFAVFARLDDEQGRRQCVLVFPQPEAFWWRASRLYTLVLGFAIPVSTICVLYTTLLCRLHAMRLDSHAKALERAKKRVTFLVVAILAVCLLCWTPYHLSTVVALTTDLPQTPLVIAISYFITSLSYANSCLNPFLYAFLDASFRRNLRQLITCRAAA
TAAR1 antagonist – human TAAR1 antagonism; Q96RJ0; CHO RD-HGA16 TAAR1, Fluo-8 calcium fluorescence, antagonist; inhibition, % at 3 µM; actives 1.5% (n = 360,000);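 active = inhibition above a per-plate cutoff, the mean inhibition of test compounds on that plate plus 3 SD, cut at about 49% in these data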
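Test system: hTAAR1-expressing CHO RD-HGA16 cells, Gα16-coupled; Probe or stimulus: EC80 β-phenethylamine stimulus; Compound dosing: single nominal final test compound concentration of 3 µM; Timing: 140 s kinetic read after compound, 140 s after agonist; Signal: Fluo-8 calcium-sensitive fluorescence; Measure: % inhibition of agonist calcium response; Controls: DMSO and EC80 PEA controls.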
TAAR1 ag conf – confirmation of human TAAR1 agonists. shares compounds with TAAR1 ag. CHO RD-HGA16 TAAR1, Fluo-8 calcium fluorescence; scaled: DMSO 0%, maximal phenethylamine 100%. activation, % at 3 µM. actives 82% (n = 2,400). AID 651783;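 active = activation above a cutoff set at the run's mean compound activation plus 3 SD, cut at about 39% in these data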
Ga16 nonsel ag – nonselective agonist in parental cells, TAAR1 agonist counter-screen; activation, % at 3 µM; CHO-Ga16 parental, Fluo-8 calcium fluorescence; normalized to maximal ATP response, DMSO zero; actives 50% (n = 2,400); shares compounds with TAAR1 ag;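 active = activation above the run cutoff, the mean activation over all tested wells plus 3 SD, cut at about 12% in these data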
TAAR1 desensitize – human TAAR1 agonist that also desensitizes the receptor | shares compounds with TAAR1 ag | actives 46% (n = 2,400) | inhibition, % at 3 µM | CHO RD-HGA16 hTAAR1, Fluo-8 calcium, beta-PEA response inhibition;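 active = inhibition above the run cutoff, the mean inhibition of all test compounds plus 3 SD, cut at about 49% in these data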;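 note: beta-PEA stimulus applied at its EC80; loss of beta-PEA calcium signal after compound pretreatment read as receptor desensitization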
Ga16 nonsel ant – counter-screen for TAAR1 agonists: nonselective Ga16 antagonists; CHO-Ga16 ATP-induced calcium, Fluo-8 fluorescence; AID 651952; inhibition, % at 3 µM; shares compounds with TAAR1 ag; actives 39% (n = 2,400);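 active = inhibition above the plate's mean compound inhibition plus 3 SD, computed per plate, cut at about 22% in these data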
Each line names hits and unclear results; the compound was inactive in the other large screens (follow-up assays come after a bar, where shown).

Cc1cc2c(cc1C)-n1nnnc1C(N(C)CCc1ccccc1)C(=O)N2 (stereo not given)	TAAR1 ag 54.3 (no result: CHO parental Ca, OX1R antag-1, OX1R antag-2, GPR7 antag) | TAAR1 ag conf 65.1 | Ga16 nonsel ag inactive | TAAR1 desensitize inactive | Ga16 nonsel ant inactive
O=c1c2ccccc2nnn1CSc1ccccc1F	TAAR1 ag 59.5 | TAAR1 ag conf inactive | Ga16 nonsel ag inactive | TAAR1 desensitize inactive | Ga16 nonsel ant inactive
COc1ccccc1CNC(=O)C1CCCN(S(=O)(=O)c2ccc3c(c2)C(C)(C)C(=O)N3C)C1 (stereo not given)	none
CCOC(=O)c1c(-c2cccs2)csc1NC(=O)CN1CCOCC1	TAAR1 ag 44 | TAAR1 ag conf inactive | Ga16 nonsel ag 38 | TAAR1 desensitize inactive | Ga16 nonsel ant 35
Cn1sc2ccccc2c1=O	TAAR1 ag 46 (no result: CHO parental Ca, OX1R antag-1, OX1R antag-2, GPR7 antag) | TAAR1 ag conf inactive | Ga16 nonsel ag 26 | TAAR1 desensitize inactive | Ga16 nonsel ant inactive
O=c1[nH]nc(Cc2ccc(Cl)cc2)c2ccccc12	none
COc1ccccc1CCNC(=O)CCn1nc(C)c2c(C)n(-c3ccccc3)nc2c1=O	TAAR1 ag 57.8 | TAAR1 ag conf 70.7 | Ga16 nonsel ag inactive | TAAR1 desensitize inactive | Ga16 nonsel ant inactive
NS(=O)(=O)c1cccc(NC(=O)c2cccs2)c1	none
O=C(CSc1nnc(CNc2ccccc2)o1)N1CCc2ccccc21	TAAR1 ag 74, TAAR1 antagonist 75 | TAAR1 ag conf inactive | Ga16 nonsel ag inactive | TAAR1 desensitize inactive | Ga16 nonsel ant inactive
CCn1c2ccccc2c2cc(/C=N/NC(=O)c3ccc(O)cc3)ccc21	OX1R antag-1 76, TAAR1 ag 47 | TAAR1 ag conf 47 | Ga16 nonsel ag inactive | TAAR1 desensitize inactive | Ga16 nonsel ant inactive
O=C(CCN1C(=O)c2ccccc2C1=O)N1CCOCC1	none
O=C(O)C1=C(C(=O)N2CCN(C(=O)c3ccco3)CC2)CCCC1	TAAR1 ag 43 | TAAR1 ag conf 52 | Ga16 nonsel ag inactive | TAAR1 desensitize inactive | Ga16 nonsel ant inactive
Cc1ccc(N2C(=O)[C@@H]3Cc4ccccc4CN3C2=O)cc1	none
COc1cc(C(=S)N2CCCC2)ccc1OCc1ccc(C)cc1	none
Cc1nc2ccccc2c2c1C(=O)N(c1ccc(C(=O)O)cc1)C2=O	none
CC(=O)C1CCC2C3CC=C4CC(SC(=N)N)CCC4(C)C3CCC12C (stereo not given)	TAAR1 ag 84, TAAR1 antagonist 81 (no result: CHO parental Ca, OX1R antag-1, OX1R antag-2, GPR7 antag) | TAAR1 ag conf 111 | Ga16 nonsel ag 69 | TAAR1 desensitize 91 | Ga16 nonsel ant 53
N#Cc1cc(NC2CCCC2)c([N+](=O)[O-])cc1C#N	none
Cc1ccc(C(=O)NNC(=S)NC(=O)c2ccc(Cl)cc2Cl)cc1	CHO parental Ca 45, TAAR1 ag 172, OX1R antag-2 57, TAAR1 antagonist 108 | TAAR1 ag conf 161 | Ga16 nonsel ag 123 | TAAR1 desensitize 107 | Ga16 nonsel ant 101
CC(=O)NC(c1cccs1)c1cc(Cl)c2ccccc2c1O (stereo not given)	none (no result: GPR7 antag)
O=CNNC(=O)c1cccc([N+](=O)[O-])c1	none
COc1ccccc1CCNC(=O)/C(=C/c1cccnc1)NC(=O)c1ccccc1	none
CN(C)CCOC1(Cc2ccc(F)cc2)CCC(C(C)(C)C)CC1 (stereo not given)	TAAR1 ag 56 (no result: CHO parental Ca, OX1R antag-1, OX1R antag-2, GPR7 antag) | TAAR1 ag conf 51 | Ga16 nonsel ag 34 | TAAR1 desensitize inactive | Ga16 nonsel ant 23
CCCOc1ccc(C(O)(CCN2CCCCC2)c2ccccc2OC)cc1 (stereo not given)	none
CCOP(=O)(c1ccccc1)c1nc(-c2ccccc2Cl)oc1N1CCCCC1 (stereo not given)	TAAR1 ag 47.9 | TAAR1 ag conf inactive | Ga16 nonsel ag inactive | TAAR1 desensitize inactive | Ga16 nonsel ant inactive
O=C1Cc2cccc(=O)c(O)c2C(=O)O1	none (no result: CHO parental Ca, OX1R antag-1, OX1R antag-2, GPR7 antag)
CC(=O)c1c(C)[nH]c(C(=O)CN2C(=O)NC(C)(c3ccc(C)cc3)C2=O)c1C (stereo not given)	TAAR1 ag 85, GPR7 antag 20 | TAAR1 ag conf 113 | Ga16 nonsel ag 56 | TAAR1 desensitize 60 | Ga16 nonsel ant 36
COc1ccc(NS(=O)(=O)c2ccc(OCC(=O)N3CCOCC3)cc2)cc1	none
Cc1cc(Br)ccc1Nc1nc(N)nc(N)c1N=O	none (no result: CHO parental Ca, OX1R antag-1, OX1R antag-2, GPR7 antag)
N#Cc1nc(-c2ccc(Cl)cc2)oc1NCCc1ccccn1	TAAR1 ag 45 | TAAR1 ag conf inactive | Ga16 nonsel ag inactive | TAAR1 desensitize inactive | Ga16 nonsel ant inactive
COc1ccc(/C=C/C(=O)Nc2ccccc2C(F)(F)F)cc1	TAAR1 ag 48 | TAAR1 ag conf inactive | Ga16 nonsel ag inactive | TAAR1 desensitize inactive | Ga16 nonsel ant inactive
CC(C)N1C(=O)CCC1C(=O)NCc1ccco1 (stereo not given)	none
N/C(Cc1cccc2ccccc12)=N\OC(=O)Cc1cccs1	TAAR1 ag 61 | TAAR1 ag conf 74 | Ga16 nonsel ag inactive | TAAR1 desensitize inactive | Ga16 nonsel ant inactive
CC(C)CC(c1nnnn1Cc1cccs1)N1CCN(c2nc3ccccc3s2)CC1 (stereo not given)	none
COc1ccc(C(=O)CC(=O)C(=O)Nc2ccccc2C(F)(F)F)cc1	TAAR1 ag 94, TAAR1 antagonist 73 | TAAR1 ag conf 132 | Ga16 nonsel ag 120 | TAAR1 desensitize 87 | Ga16 nonsel ant 77
Cc1cccc(NS(=O)(=O)c2ccc(C3CCCCC3)cc2)c1	CHO parental Ca 47.9, TAAR1 ag 58.8, OX1R antag-2 51.1, TAAR1 antagonist 55.2 | TAAR1 ag conf 37.5 | Ga16 nonsel ag inactive | TAAR1 desensitize inactive | Ga16 nonsel ant 36.9
C=CCC[C@H](Cc1ccc(F)cc1)C(=O)OC[C@H](Cc1c[nH]c2ccccc12)NC(=O)[C@@H](CC=C)CC(=O)NCCO	TAAR1 ag 65, TAAR1 antagonist 74 (no result: GPR7 antag) | TAAR1 ag conf inactive | Ga16 nonsel ag 25 | TAAR1 desensitize 69 | Ga16 nonsel ant 53
COc1cc(C(=O)OCC(=O)c2c[nH]c3ccccc23)ccc1OCC(=O)N1CCOCC1	none
COC(=O)c1ccc(CNCC(O)COc2ccc(-c3ccccc3)cc2)cc1 (stereo not given)	TAAR1 ag 56 | TAAR1 ag conf inactive | Ga16 nonsel ag 22 | TAAR1 desensitize inactive | Ga16 nonsel ant 30
